From ChEMBL document CHEMBL4402603, “Structure-Activity Relationship of SPOP Inhibitors against Kidney Cancer” (J Med Chem, 2020)

Experiments:
[1] = system: A498; test: Antiproliferative activity against human A498 cells assessed as reduction in cell viability at 30 uM incubated for 72 hrs by MTT assay relative to control; assay type: functional; conditions: A498, 72 h
Procedure, shortened: (§1)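 MTT read-out. Cells seeded at 1,000-2,200/well, grown 12 hr at 37 °C, then compound added for 72 hr. MTT for 4 hr, formazan dissolved in DMSO, absorbance at 490 nm. Untreated-cell OD taken as 100% proliferation; inhibition reported at 30 μM.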

[2] = system: OS-RC-2; test: Antiproliferative activity against human OS-RC2 cells assessed as reduction in cell viability at 30 uM incubated for 72 hrs by MTT assay relative to control; assay type: functional; conditions: OS-RC-2, 72 h; procedure, shortened: as §1
[3] = biological target: Speckle-type POZ protein (Homo sapiens) (UniProt O43791); test: Binding affinity to recombinant N-terminal GST/His-tagged MATH binding domain SPOP (unknown origin) expressed in Escherichia coli BL21 (DE3) assessed as change in melting temperature at 10 fold compound incubated for 15 mins by nano differential scanning fluorimetry (reference value: -1.7 degreeC)
Chain of Speckle-type POZ protein (Homo sapiens) (O43791 whole entry, the tested form may be a part): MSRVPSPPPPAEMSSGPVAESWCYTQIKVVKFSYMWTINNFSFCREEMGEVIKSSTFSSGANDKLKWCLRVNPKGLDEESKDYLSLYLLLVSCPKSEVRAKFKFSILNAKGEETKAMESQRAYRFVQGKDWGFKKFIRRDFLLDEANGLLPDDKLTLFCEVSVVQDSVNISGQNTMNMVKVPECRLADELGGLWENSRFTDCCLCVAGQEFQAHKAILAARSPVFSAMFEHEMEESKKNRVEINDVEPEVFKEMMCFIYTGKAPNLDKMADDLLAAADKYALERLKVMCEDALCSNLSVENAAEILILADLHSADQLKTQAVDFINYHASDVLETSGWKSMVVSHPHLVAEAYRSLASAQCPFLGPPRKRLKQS

[4] = biological target: Speckle-type POZ protein (Homo sapiens) (UniProt O43791); test: Binding affinity to recombinant N-terminal GST/His-tagged MATH binding domain SPOP (unknown origin) expressed in Escherichia coli BL21 (DE3) assessed as change in melting temperature at 20 fold compound incubated for 15 mins by nano differential scanning fluorimetry (reference value: -3.8 degreeC)
[5] = system: A498; test: Antiproliferative activity against human A498 cells assessed as reduction in cell viability incubated for 72 hrs by MTT assay; assay type: functional, cell-based; conditions: A498, 72 h
Procedure, shortened: (§2)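 MTT read-out. Cells seeded at 1,000-2,200/well, grown 12 hr at 37 °C before compound, then exposed 72 hr. MTT for 4 hr, formazan dissolved in DMSO, A490 read. Untreated cells = 100% proliferation. IC50 quantitated; mean ± SD, n = 3.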

[6] = system: OS-RC-2; test: Antiproliferative activity against human OS-RC2 cells assessed as reduction in cell viability incubated for 72 hrs by MTT assay; assay type: functional, cell-based; conditions: OS-RC-2, 72 h; procedure, shortened: as §2
[7] = biological target: Speckle-type POZ protein (Homo sapiens) (UniProt O43791); test: Binding affinity to recombinant N-terminal GST/His-tagged SPOP (unknown origin) MATH binding domain expressed in Escherichia coli BL21 (DE3) assessed as change in melting temperature at 5 fold compound by SYPRO Orange dye based differential scanning fluorimetry (reference value: -1.7 degreeC)

ΔTm [3] [°C]	ΔTm [4] [°C]	ΔTm [7] [°C]	Compound	inhibition at 30 µM [1] [%]	inhibition at 30 µM [2] [%]	IC50 [5] [µM]	IC50 [6] [µM]
–	–	–	CCOC(=O)c1cc2cccnc2n(CCc2ccccc2)c1=O	15	19	–	–
2.8	2.6	–	Cc1cccn2c(=O)c3cc(C(=O)NCCCc4ccccc4)c(=N)n(CCc4cccs4)c3nc12	62	58	–	–
3.5	3.7	–	Cc1cccn2c(=O)c3cc(C(=O)NCCc4ccccc4)c(=N)n(CCc4cccs4)c3nc12	85	52	5	24.2
0.8	1.5	–	CCOC(=O)c1cc2c(=O)n3cccc(C)c3nc2n(CCc2ccc(C)cc2)c1=N	51	49	–	–
1.8	2.1	2	Cc1ccc(CCn2c(=N)c(C(=O)NCCCN3CCOCC3)cc3c(=O)n4cccc(C)c4nc32)cc1	91	94	2.1	5.7
–	–	–	N=c1c(C(=O)NCCCN2CCOCC2)cc2c(=O)n3ccccc3nc2n1CCc1cccs1	62	56	–	–
2.5	2.9	2	Cc1cccn2c(=O)c3cc(C(=O)NCCCN4CCOCC4)c(=N)n(CCc4ccc(F)cc4)c3nc12	90	88	3.1	6.6
2.3	3.7	–	Cc1cccn2c(=O)c3cc(C(=O)O)c(=N)n(CCc4ccccc4)c3nc12	13	28	–	–
–	–	–	O=C(O)c1cc2cnccc2n(CCc2ccccc2)c1=O	21	15	–	–
3.1	3.3	–	Cc1cccn2c(=O)c3cc(C(=O)NCCN4CCOCC4)c(=N)n(CCc4cccs4)c3nc12	86	82	–	–
–	–	–	Cc1cccn2c(=O)c3cc(C(=O)NCCc4ccc(F)cc4)c(=N)n(CCc4cccs4)c3nc12	12	21	–	–
–	–	–	Cc1cccn2c(=O)c3cc(C(=O)O)c(=N)n(-c4ccc(F)cc4)c3nc12	18	33	–	–
–	–	–	Cc1cccn2c(=O)c3cc(C(=O)NCCCN4CCOCC4)c(=N)n(CCc4c[nH]c5ccccc45)c3nc12	55	51	–	–
–	–	–	Cc1cccn2c(=O)c3cc(C(=O)NCCCN4CCOCC4)c(=N)n(-c4ccc(Cl)cc4)c3nc12	17	38	–	–
–	–	–	Cc1cccn2c(=O)c3cc(C(=O)NCCCN4CCOCC4)c(=N)n(CCOc4ccccc4)c3nc12	50	36	–	–
–	–	–	CCOC(=O)c1cc2c(=O)n3cccc(C)c3nc2n(C(C)C)c1=N	27	23	–	–
–	–	–	Cc1cccn2c(=O)c3cc(C(=O)NCCCN4CCOCC4)c(=N)n(CCCN4CCOCC4)c3nc12	27	35	–	–
0.8	1.6	–	CCOC(=O)c1cc2c(=O)n3cccc(C)c3nc2n(CCc2ccc(Cl)cc2)c1=N	42	48	–	–
–	–	–	Cc1cccn2c(=O)c3cc(C(=O)O)c(=N)n(-c4ccccc4)c3nc12	24	16	–	–
–	–	–	O=C(O)c1cc2cccnc2n(CCc2ccccc2)c1=O	33	24	–	–
4.9	5.3	–	CCOC(=O)c1cc2c(=O)n3cccc(C)c3nc2n(CCc2cccs2)c1=N	38	49	–	–
–	–	–	CCN(CC)CCNC(=O)c1cc2cnccc2n(CCc2ccccc2)c1=O	38	11	–	–
–	–	–	Cc1cccn2c(=O)c3cc(C(=O)O)c(=N)n(Cc4ccccc4)c3nc12	20	32	–	–
–	–	–	Cc1cccn2c(=O)c3cc(C(=O)NCCCN4CCOCC4)c(=N)n(CCCc4ccccc4)c3nc12	90	91	2.6	5.1
–	–	–	Cc1cccn2c(=O)c3cc(C(=O)NCCO)c(=N)n(CCc4cccs4)c3nc12	83	81	–	–
–	–	–	Cc1cccn2c(=O)c3cc(C(=O)NCc4ccccc4)c(=N)n(CCc4cccs4)c3nc12	60	50	–	–
–	–	–	CCOC(=O)c1cc2c(=O)n3cccc(C)c3nc2n(-c2ccccc2)c1=N	51	10	–	–
2.4	3.5	–	Cc1cccn2c(=O)c3cc(C(=O)NCCCN4CCOCC4)c(=N)n(CCc4ccc(Cl)cc4)c3nc12	90	97	2.3	4
